Activity calls are given as the source filed them. The rule behind the calls is not given here.

The target of the experiment is AmpC (Escherichia coli) (UniProt Q83TT7). Briefly: Inhibition of Escherichia coli AmpC assessed as induction of protein unfolding measured by trypsin mediated degradation of compound-AmpC enzyme complex at 100 uM after 4 hrs by gel electrophoresis. In a few lines:
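AmpC (0.5 μM) was preincubated 5 min with or without 100 μM aggregator in 50 mM KPi, pH 7.0, 1% DMSO final. Trypsin (0.01 or 0.025 mg/mL) was then added, and digestion ran at room temperature for 0, 15, 30 min, 1 h or 4 h. Samples were boiled in DTT-containing loading buffer and the AmpC band was followed by SDS-PAGE.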

Sequence of AmpC (Escherichia coli) (Q83TT7 as listed by the source): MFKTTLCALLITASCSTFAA

In the case of `CCCCCCNC(=O)Nc1ccc(S(=O)(=O)Nc2ccc(CCNC[C@H](O)COc3ccc(O)cc3)cc2)cc1`, the outcome was Active.

For the origin of these results see ChEMBL document CHEMBL1153954, “Promiscuous aggregate-based inhibitors promote enzyme unfolding” (J Med Chem, 2009).
